Molecules are shown by their SMILES.

The source of these data is ChEMBL document CHEMBL3351319, “Synthesis, biological evaluation and 3D-QSAR study of novel 4,5-dihydro-1H-pyrazole thiazole derivatives as BRAF(V⁶⁰⁰E) inhibitors” (Bioorg Med Chem, 2015).

Assay [1] has as its system MCF7. Nature of the assay: Induction of apoptosis in human MCF7 cells assessed as early apoptotic cells at 1 uM after 48 hrs using annexin V-FITC/PI by flow cytometry (reference value: 3.52 %). The assay is classed as functional.
For assay [2], the system named is WM 266-4. Nature of the assay: Induction of apoptosis in human WM266.4 cells assessed as early apoptotic cells at 3 uM after 48 hrs using annexin V-FITC/PI by flow cytometry (reference value: 5.79 %). The assay is classed as functional.
Assay [3] relates to WM 266-4. As to the kind of experiment: Induction of apoptosis in human WM266.4 cells assessed as viable cells at 1 uM after 48 hrs using annexin V-FITC/PI by flow cytometry (reference value: 86.39 %). The assay is classed as functional. To be noted: WM 266-4, 48 h, read-out: Activity.
For assay [4], the system named is MCF7. As to the kind of experiment: Induction of apoptosis in human MCF7 cells assessed as viable cells at 1 uM after 48 hrs using annexin V-FITC/PI by flow cytometry (reference value: 91.07 %). The assay is classed as functional. The settings on record: MCF7, 48 h, read-out: Activity.
A short description of assay [5]: Antiproliferative activity against human WM266.4 cells after 48 hrs by MTT assay. The settings on record: WM 266-4, 48 h. The assay is classed as functional, cell-based. Put shortly: (§1)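 Cells grown to log phase in RPMI 1640 with 10% FBS, seeded at 2 × 10^4 cells/mL and left 24 h at 37 °C, 5% CO2. Compounds added at pre-set concentrations, sorafenib as positive control, 48 h exposure. MTT (2.5 mg/mL in PBS) added for 4 h, then SDS-isobutanol-HCl extraction overnight at 37 °C. OD read at 570 nm. Three replicate wells per concentration, each assay run at least three times.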

Assay [6] concerns WM 266-4. As to the kind of experiment: Induction of apoptosis in human WM266.4 cells assessed as viable cells at 3 uM after 48 hrs using annexin V-FITC/PI by flow cytometry (reference value: 86.39 %). The assay is classed as functional. The settings on record: WM 266-4, 48 h, read-out: Activity.
The test system of assay [7] is MCF7. As to the kind of experiment: Induction of apoptosis in human MCF7 cells assessed as necrotic cells at 1 uM after 48 hrs using annexin V-FITC/PI by flow cytometry (reference value: 0.29 %). The assay is classed as functional.
Assay [8] has as its system WM 266-4. As to the kind of experiment: Induction of apoptosis in human WM266.4 cells assessed as necrotic cells at 3 uM after 48 hrs using annexin V-FITC/PI by flow cytometry (reference value: 1.26 %). The assay is classed as functional.
For assay [9], the system named is WM 266-4. Nature of the assay: Induction of apoptosis in human WM266.4 cells assessed as necrotic cells at 1 uM after 48 hrs using annexin V-FITC/PI by flow cytometry (reference value: 1.26 %). The assay is classed as functional.
Assay [10] concerns WM 266-4. As to the kind of experiment: Induction of apoptosis in human WM266.4 cells assessed as late apoptotic cells at 3 uM after 48 hrs using annexin V-FITC/PI by flow cytometry (reference value: 6.56 %). The assay is classed as functional.
In assay [11] the test system is MCF7. Nature of the assay: Induction of apoptosis in human MCF7 cells assessed as late apoptotic cells at 1 uM after 48 hrs using annexin V-FITC/PI by flow cytometry (reference value: 5.12 %). The assay is classed as functional.
The test system of assay [12] is MCF7. Nature of the assay: Induction of apoptosis in human MCF7 cells assessed as viable cells at 3 uM after 48 hrs using annexin V-FITC/PI by flow cytometry (reference value: 91.07 %). The assay is classed as functional. To be noted: MCF7, 48 h, read-out: Activity.
Assay [13] concerns MCF7. Nature of the assay: Induction of apoptosis in human MCF7 cells assessed as late apoptotic cells at 3 uM after 48 hrs using annexin V-FITC/PI by flow cytometry (reference value: 5.12 %). The assay is classed as functional.
Assay [14] has as its system MCF7. Nature of the assay: Induction of apoptosis in human MCF7 cells assessed as early apoptotic cells at 3 uM after 48 hrs using annexin V-FITC/PI by flow cytometry (reference value: 3.52 %). The assay is classed as functional.
Assay [15] relates to MCF7. As to the kind of experiment: Induction of apoptosis in human MCF7 cells assessed as necrotic cells at 3 uM after 48 hrs using annexin V-FITC/PI by flow cytometry (reference value: 0.29 %). The assay is classed as functional.
For assay [16], the system named is WM 266-4. As to the kind of experiment: Induction of apoptosis in human WM266.4 cells assessed as early apoptotic cells at 1 uM after 48 hrs using annexin V-FITC/PI by flow cytometry (reference value: 5.79 %). The assay is classed as functional.
The test system of assay [17] is MCF7. As to the kind of experiment: Antiproliferative activity against human MCF7 cells after 48 hrs by MTT assay. The assay is classed as functional, cell-based. To be noted: MCF7, 48 h. Put shortly: as §1
Assay [18] can be described thus: Inhibition of full-length GST-tagged mouse BRAF V600E mutant using MEK1 as substrate preincubated for 1 hr. A digest of the protocol:
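Mouse full-length GST-tagged BRAF V600E (7.5 ng) pre-incubated 1 h at room temperature with compound in assay dilution buffer. Reaction started by adding 200 ng His-tagged full-length human MEK1, 200 µM ATP (0.8 µCi hot ATP) and 30 mM MgCl2, then run 25 min at room temperature. Quenched with LDS buffer and heated 5 min at 70 °C. Products separated on 4-12% gel, which was dried and read on a phosphor screen. No-enzyme and no-inhibitor controls included, triplicate.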

Assay [19] relates to WM 266-4. Nature of the assay: Induction of apoptosis in human WM266.4 cells assessed as late apoptotic cells at 1 uM after 48 hrs using annexin V-FITC/PI by flow cytometry (reference value: 6.56 %). The assay is classed as functional.

As for `FC(F)(F)c1ccc(-c2csc(N3N=C(c4ccc(Cl)cc4)CC3c3cccs3)n2)cc1` (centres undefined), the Activity in assay [1] is reported as 39.15%; in assay [2], 47.19%; in assay [7] it was 1.2%; in [8], 3.54%; in assay [9], 0.09%; in [10] it was 38.25%. Besides, the Activity came out at 27.25% in [11]; 33.01% in assay [13]; 43.69% in assay [14]; 3.54% in assay [15]; 14.13% in assay [16]; 17.54% in assay [19]. Besides, the viability at 1 µM was found to be 68.2% in assay [3] and 32.4% in assay [4]. Also, the values for the IC50 in assay [5], in assay [17] and in [18] were 0.12 µM, 0.16 µM and 0.05 µM, respectively. The viability at 3 µM in assay [6] was determined as 11%; in assay [12], 19.8%.
Take `Cc1ccc(C2=NN(c3nc(-c4ccc(C(F)(F)F)cc4)cs3)C(c3cccs3)C2)cc1` (centres undefined): the half-inhibitory concentration (IC50) is 2.11 µM in [5], 31.5 µM in assay [17] and 6.18 µM in assay [18].
Consider `Clc1ccc(C2=NN(c3nc(-c4ccccc4)cs3)C(c3cccs3)C2)cc1` (centres undefined), for which the IC50 in assay [5] was determined as 2.19 µM; in assay [17] it was 0.19 µM; in [18] it was 0.09 µM.
In the same order, the values of `Brc1ccc(C2=NN(c3nc(-c4ccc(Br)cc4)cs3)C(c3cccs3)C2)cc1` (centres undefined) are 13 µM, 28.3 µM and 8.87 µM.
In the same order, the values of `Fc1ccc(C2=NN(c3nc(-c4ccccc4)cs3)C(c3cccs3)C2)cc1` (centres undefined) are 0.17 µM, 2.34 µM and 0.67 µM.
For `COc1ccc(-c2csc(N3N=C(c4ccc(F)cc4)CC3c3cccs3)n2)cc1` (centres undefined), in that order: 4.42 µM, 14.2 µM and 5.12 µM.
Take `COc1ccc(C2=NN(c3nc(-c4ccccc4)cs3)C(c3cccs3)C2)cc1` (centres undefined): the 50% inhibitory concentration (IC50) in assay [5] was found to be 2.12 µM; in [17] it was 9.01 µM; in [18], 1.11 µM.
Regarding `COc1ccc(C2=NN(c3nc(-c4ccc(Br)cc4)cs3)C(c3cccs3)C2)cc1` (centres undefined), the half-maximal inhibitory concentration (IC50) worked out at 5.87 µM in assay [5], 21.2 µM in assay [17] and 4.01 µM in assay [18].
For `Clc1ccc(C2=NN(c3nc(-c4ccc(Br)cc4)cs3)C(c3cccs3)C2)cc1` (centres undefined), in that order: 1.45 µM, 14.7 µM and 4.78 µM.
With `Cc1ccc(C2=NN(c3nc(-c4ccc(Br)cc4)cs3)C(c3cccs3)C2)cc1` (centres undefined), the values for the IC50 in [5], in assay [17] and in assay [18] were 18.4 µM, 2.01 µM and 0.56 µM, respectively.
In the same order, the values of `COc1ccc(-c2csc(N3N=C(c4ccc(C)cc4)CC3c3cccs3)n2)cc1` (centres undefined) are 3.77 µM, 4.77 µM and 0.11 µM.
In the same order, the values of `Brc1ccc(C2=NN(c3nc(-c4ccccc4)cs3)C(c3cccs3)C2)cc1` (centres undefined) are 1.87 µM, 6.79 µM and 2.19 µM.
Regarding `Fc1ccc(C2=NN(c3nc(-c4ccc(Br)cc4)cs3)C(c3cccs3)C2)cc1` (centres undefined), the 50% inhibitory concentration (IC50) was 0.22 µM in assay [5], 8.28 µM in [17] and 1.86 µM in assay [18].
For `COc1ccc(C2=NN(c3nc(-c4ccc(C(F)(F)F)cc4)cs3)C(c3cccs3)C2)cc1` (centres undefined), in that order: 8.11 µM, 45.7 µM and 10.9 µM.
For `CNC(=O)c1cc(Oc2ccc(NC(=O)Nc3ccc(Cl)c(C(F)(F)F)c3)cc2)ccn1` [SORAFENIB], in that order: 0.06 µM, 0.19 µM and 0.03 µM.
In the same order, the values of `FC(F)(F)c1ccc(-c2csc(N3N=C(c4ccc(Br)cc4)CC3c3cccs3)n2)cc1` (centres undefined) are 27.4 µM, 7.81 µM and 2.09 µM.
For `COc1ccc(-c2csc(N3N=C(c4ccc(Cl)cc4)CC3c3cccs3)n2)cc1` (centres undefined), the IC50 in assay [5] is 1.31 µM; in assay [17], 2.48 µM; in assay [18], 0.19 µM.
For `Cc1ccc(C2=NN(c3nc(-c4ccccc4)cs3)C(c3cccs3)C2)cc1` (centres undefined), in that order: 7.52 µM, 18.6 µM and 3.88 µM.
On to `COc1ccc(C2=NN(c3nc(-c4ccc(OC)cc4)cs3)C(c3cccs3)C2)cc1` (centres undefined), for which the IC50 in assay [5] turned out to be 31.6 µM; in [17], 16.2 µM; in assay [18] it was 5.23 µM.
In the same order, the values of `Fc1ccc(C2=NN(c3nc(-c4ccc(C(F)(F)F)cc4)cs3)C(c3cccs3)C2)cc1` (centres undefined) are 5.12 µM, 1.33 µM and 1.01 µM.
In the same order, the values of `COc1ccc(-c2csc(N3N=C(c4ccc(Br)cc4)CC3c3cccs3)n2)cc1` (centres undefined) are 2.01 µM, 0.68 µM and 0.08 µM.
